sdo1 growth = growth rescue of sdo1-depleted yeast, primary screen, S. cerevisiae, bone marrow failure model. S. cerevisiae sdo1-depleted JHY4D growth rescue, OD600 30 h; hits give high values; pdr5 snq2 efflux-pump mutant strain. z-score at 10 µM. hit rate 0.21% among 140,000;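 active = z-score above 3 at both the 24 hr and the 30 hr optical density reads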
RAM network inh = inhibitors of the yeast RAM network, primary screen, dse1pr::URA3 reporter, 5-FOA selection; S. cerevisiae dse1pr::URA3 reporter, 5-FOA growth OD615, 2 d; analog-sensitive cbk1-as2 kinase mutant strain; inhibition, % at 50 µM; hit rate 1.8% among 190,000;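 active = inhibition above a set limit, 3 SD over mean compound inhibition, cut at about 8.4% in these data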;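 note: inhibition rescues growth on 5-FOA so higher OD means more RAM inhibition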
Yeast lifespan up = compounds extending yeast replicative lifespan, primary screen, S. cerevisiae, OD615; S. cerevisiae growth with nicotinamide; deaD strain in restrictive glucose medium; inhibition of the nicotinamide effect, % at 10 µM; hit rate 0.68% among 130,000; AID 775, 2007;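 active = inhibition above a set limit, placed 3 SD over the median of all compounds, cut at about 26% in these data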
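Test system – modified budding yeast, DeaD strain · Compound – single dose 10 µM compound, 0.25% DMSO · Times – culture preincubation 4 h, compound exposure 48 h, both 30 °C · Detection – optical density (absorbance) at 615 nm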
Yeast growth inh = growth inhibitors of yeast BB579 in restrictive medium, primary screen, yeast lifespan-shortening project, S. cerevisiae. inhibition, % at 10 µM. OD615, 48 h. hit rate 0.51% among 140,000;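 active = inhibition above a set limit, 3 SD over the mean compound inhibition, cut at about 44% in these data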
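System: DeaD yeast strain BB579; buffer or medium: CSMM-D dextrose restrictive medium; technique: OD at 615 nm; schedule: 4 h cell preincubation, 48 h compound exposure, 30 °C humidified; doses: single 10 µM dose; controls: amphotericin B 10 µg/mL, positive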
A number is an active result; . = inactive; / = no result given. This is a sample that favours compounds with a hit; in the whole collection about 2.7% have one here.

SMILES | sdo1 growth | RAM network inh | Yeast lifespan up | Yeast growth inh
CCN(CC)S(=O)(=O)c1cccc(-c2n[nH]c(=S)n2CC(C)C)c1 | / | . | / | /
CCC12C(=O)C(CC)(C(c3ccccc3)=C1c1ccccc1)[C@@H]1C(=O)N(c3ccccc3)C(=O)C12 (stereo partly drawn) | . | . | . | .
O=C(Cn1cc[n+](Cc2ccccc2)c1)c1ccc([N+](=O)[O-])cc1 | / | . | / | /
C/C(=N/NC(=O)c1cc2ccccc2cc1O)C1C(=O)c2ccccc2C1=O | . | . | . | .
CC(c1ccco1)N(C(=O)c1ccccc1NS(=O)(=O)c1cc([N+](=O)[O-])ccc1Cl)c1ccccn1 (stereo not drawn) | . | . | 59 | .
Cc1ccccc1Cn1cc(S(=O)(=O)CC(=O)Nc2nccs2)c2ccccc21 | . | 8.4 | . | .
COc1cc(/C=C/C(=O)NCCn2c(C)cc3ccccc32)cc(OC)c1OC | . | 9.7 | . | .
O=C1NC(c2ccccn2)Nc2sc3c(c21)CCC3 (stereo not drawn) | . | . | . | 74.8
O=C(CSc1nnc(-c2cccc(S(=O)(=O)N3CCOCC3)c2)n1C1CCCCCC1)NCc1ccccc1 | . | . | . | .
Cc1ccc(-c2cc(-c3ccccc3)c3c(N)c(S(C)(=O)=O)sc3n2)cc1 | . | . | . | .
Cc1ccccc1NC(=O)CSc1nc(COc2ccccc2)nc2ccccc12 | . | 9.7 | . | .
CCOc1cc(/C=C\[N+](=O)[O-])ccc1OCC(=O)Nc1ccccc1C | . | . | 92 | .
COC(=O)c1ccc(NC(=O)COC(=O)c2nc3nccc(C)n3n2)cc1 | / | . | / | /
C=CCn1c(C)cc(C(=O)CSc2nc3ccccc3c(=O)[nH]2)c1C | . | . | 69 | .
COc1cnc(-c2ccccc2)nc1Oc1ccc(C(C)(C)C)cc1 | . | 11 | . | .
CCOC(=O)CSc1nc2cc(S(=O)(=O)Nc3ccccc3OC)ccc2o1 | . | . | . | .
COc1ccc(NC(=O)CSc2nnc(NC(=O)CN3CCOCC3)s2)cc1 | / | . | / | /
O=c1c(Cl)c(Cl)cnn1-c1ccccc1 | . | . | 40 | .
COc1ccccc1CNC(=O)c1csc(Cc2ccc(Cl)cc2)n1 | . | 8.7 | . | .
Clc1cc(Cl)c(OCc2nc(-c3ccccn3)no2)cc1Cl | . | 11 | . | .
O=C(COC(=O)/C=C/c1ccc(Cl)cc1Cl)NCCC1=CCCCC1 | . | . | . | .
CCN=C1S/C(=C\c2ccc(N3CCOCC3)cc2C)C(=O)N1CC | . | 10 | . | .
COc1ccc(-c2nnc(SCC(=O)NCc3ccco3)o2)cc1 | . | . | . | .
CCN1C(=O)/C(=C/c2ccc(C)s2)SC1=Nc1ccc(OC)cc1 | . | 9.1 | . | .
CCCNC(=O)CN(C1CCCCC1)S(C)(=O)=O | . | . | . | .
SMILES | sdo1 growth | RAM network inh | Yeast lifespan up | Yeast growth inh
O=C(NNC(=O)C(c1ccccc1)c1ccccc1)c1ccccn1 | . | . | 28.6 | .
COc1ccc(/C=C/C(=O)C2C(=O)C=C(C)OC2=O)cc1O (stereo not drawn) | . | . | 44 | .
Cn1ncc(Br)c1C(=O)N1CCOCC1 | . | . | . | .
N#C/C(=N\Nc1ccccc1F)c1nc(-c2ccccc2)cs1 | / | 9.8 | / | /
CCC(=O)c1ccc(OCC(O)Cn2cnc3ccccc32)cc1 (stereo not drawn) | . | . | . | .
COc1ccccc1NC(=O)COC(=O)/C=C/c1ccccc1[N+](=O)[O-] | . | . | . | .
COc1ccc(-c2cn3cccnc3n2)cc1NC(=O)c1cccs1 | . | . | . | .
Cc1ccc(N2CN(Cc3cccnc3)CNC2=S)c(C)c1 | . | . | . | .
CCOCCCNC(=S)N1CCCN(c2nc3cc(C)ccc3cc2C#N)CC1 | / | . | / | /
O=C(/C=C/c1ccccc1)CC(O)(c1ccccc1)C(F)(F)F (stereo not drawn) | . | . | 34.9 | .
CCOC(=O)CSC1=NC(=O)/C(=C/c2ccc(OC)cc2)S1 | . | . | 56.6 | .
O=C(CCC1CCCC1)c1c(O)c2ccccc2oc1=O | . | . | 33 | .
COc1cc(/C=N/OCC(=O)Nc2ccc(OC(F)F)cc2)ccc1OCc1ccccc1 | . | 8.4 | . | .
CN=C1S/C(=C\c2ccc(N3CCOCC3)cc2C)C(=O)N1C | . | . | . | .
CC(C)c1ccc(NC(=O)c2sccc2-n2cccc2)cc1 | / | 8.6 | / | /
O=C(C(Cc1ccccc1)n1cccc1)N1CCN(c2cccc(Cl)c2)CC1 (stereo not drawn) | . | 8.7 | . | .
O=C(Nc1ccccc1Cl)c1ccc(COc2ccc3c(c2)CCC3)cc1 | . | 11 | . | .
CC(=O)OCC1=C(C(=O)O)N2C(=O)C(NC(=O)Cn3nc(C(F)F)c(Cl)c3C)C2SC1 (stereo not drawn) | / | . | / | /
COc1ccc(Cn2c(-c3ccc(C)cc3)nc3c(c(=O)c4ccccc4n3C)c2=O)cc1 | . | 9.9 | . | .
Cn1c(C(C#N)C(=O)c2ccco2)nc2ccccc21 (stereo not drawn) | . | . | . | 64
CCN1CCCC1CN(Cc1cc2c(C)cc(C)cc2[nH]c1=O)C(=O)NC1CCCCC1 (stereo not drawn) | . | . | . | .
CC(=Nc1ccc2c(c1)nc(CO)n2C)C1=C(O)CC(C)(C)CC1=O | . | . | 45.8 | .
Cc1sc2nc(C3CC3)nc(SCC(=O)N3CCc4ccccc4C3)c2c1C | . | . | . | .
COc1ccc(CC(=O)NC(C)c2nnc(SCC(=O)c3ccc(OC)cc3)n2C)cc1 (stereo not drawn) | / | . | / | /
CCC(C)NC(=O)C1CN(S(=O)(=O)c2ccccc2)CCN1S(=O)(=O)c1ccccc1 (stereo not drawn) | . | . | . | .
SMILES | sdo1 growth | RAM network inh | Yeast lifespan up | Yeast growth inh
CC(=O)Nc1ccc(S(=O)(=O)NCc2cccnc2)cc1 | . | . | . | .
CCOC(=O)CNNC(=O)Nc1ccc(Cl)c(Cl)c1 | . | . | . | .
Cc1ccc(-n2c(-c3ccncc3)n[nH]c2=S)cc1C | / | . | / | /
COc1ccccc1OCCCC(=O)Nc1ccc([N+](=O)[O-])cc1Br | / | . | / | /
C=CCn1c(SCC(=O)Nc2ccc(NC(=O)c3ccco3)c(OC)c2)nnc1-c1ccncc1 | . | . | . | .
Nc1cccc2nc3ccccc3cc12 | . | . | . | 59
COc1ccc(NS(=O)(=O)c2cc(NC(=O)c3ccc(F)cc3)ccc2OC)cc1 | . | . | . | .
Cc1cccc(OCCn2cc(/C=N/NC(=O)c3ccncc3)c3ccccc32)c1 | . | . | . | 54
COC(=O)c1ccccc1Sc1c(/C=N/OC(=O)c2ccccc2)c(C(F)(F)F)nn1C | . | . | . | .
CN1/C(=C\C(=S)NC(=O)c2cccc(Br)c2)C(C)(C)c2ccccc21 | . | 8.9 | . | .
CCc1ccc(-n2cccc2/C=C2/C(=N)N3C(=NC2=O)SN=C3S(C)(=O)=O)cc1 | / | 11 | / | /
CCc1ccc(/C=C2\SC(=S)N(CCC(=O)NC3=NCCS3)C2=O)cc1 | / | 9.3 | / | /
